Data taken from ChEMBL document CHEMBL4257503, “N-Acetyl-3-aminopyrazoles block the non-canonical NF-kB cascade by selectively inhibiting NIK” (Medchemcomm, 2018).

How the values were obtained:
[1] = target: T1, Mitogen-activated protein kinase kinase kinase 14 (Homo sapiens, UniProt Q99558); test: Inhibition of recombinant human full-length N-terminal GST-fused/His6-tagged NIK (M1 to P947 residues) expressed in Sf9 insect cells using AKDVDQGSLCTSFVGTLQY peptide as substrate measured after 60 mins by ADP-Glo kinase assay
Target sequence in this assay (Q99558 whole entry, the tested form may be a part): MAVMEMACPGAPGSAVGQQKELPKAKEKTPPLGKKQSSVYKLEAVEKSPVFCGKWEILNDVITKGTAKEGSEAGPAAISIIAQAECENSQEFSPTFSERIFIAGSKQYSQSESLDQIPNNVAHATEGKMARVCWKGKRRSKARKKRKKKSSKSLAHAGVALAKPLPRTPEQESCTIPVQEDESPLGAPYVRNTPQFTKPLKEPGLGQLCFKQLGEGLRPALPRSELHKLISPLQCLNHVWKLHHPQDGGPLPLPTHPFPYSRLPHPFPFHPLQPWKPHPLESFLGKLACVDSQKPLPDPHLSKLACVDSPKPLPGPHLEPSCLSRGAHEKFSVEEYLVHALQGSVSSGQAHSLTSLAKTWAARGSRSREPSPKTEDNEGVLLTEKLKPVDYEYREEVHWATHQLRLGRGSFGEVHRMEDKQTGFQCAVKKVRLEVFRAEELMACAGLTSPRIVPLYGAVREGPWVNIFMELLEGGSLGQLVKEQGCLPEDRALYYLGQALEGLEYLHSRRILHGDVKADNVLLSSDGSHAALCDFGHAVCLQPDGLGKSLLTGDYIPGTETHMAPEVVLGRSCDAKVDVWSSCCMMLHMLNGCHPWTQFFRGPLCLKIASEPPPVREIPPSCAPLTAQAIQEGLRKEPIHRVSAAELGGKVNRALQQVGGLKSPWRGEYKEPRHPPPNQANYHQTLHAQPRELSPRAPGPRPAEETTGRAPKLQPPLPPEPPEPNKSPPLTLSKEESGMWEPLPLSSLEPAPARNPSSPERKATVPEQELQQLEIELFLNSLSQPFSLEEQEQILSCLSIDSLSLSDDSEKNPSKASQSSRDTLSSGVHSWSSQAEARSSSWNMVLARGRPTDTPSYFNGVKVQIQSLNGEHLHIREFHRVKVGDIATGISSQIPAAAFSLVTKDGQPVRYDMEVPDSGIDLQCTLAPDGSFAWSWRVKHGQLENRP

[2] = Cytotoxicity against human EJM cells assessed as cell viability at 25 uM after 6 hrs by CellTiter Glo luminescent assay relative to control; format: cell-based; conditions: read-out: Activity
Method in brief: (§1)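 Cells seeded at 5 x 10^3 per well and exposed for 6 h to the compound (10, 25, 50 or 100 µM) or to DMSO vehicle. Viability was read as intracellular ATP by CellTiter Glo luminescence.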

[3] = Cytotoxicity against human MDA-MB-231 cells assessed as cell viability at 100 uM after 6 hrs by CellTiter Glo luminescent assay relative to control; format: cell-based; conditions: read-out: Activity; method in brief: as §1
[4] = target: T1, Mitogen-activated protein kinase kinase kinase 14; test: Inhibition of NIK-induced NFkappaB activation in human EJM cells at 25 uM after 6 hrs by dual luciferase reporter gene assay relative to control; format: cell-based
Method in brief: (§2)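 Cells were nucleofected with the pGL4.32 NF-κB-RE firefly luciferase and pGL4.74 TK-Renilla plasmids (3 µg, 10:1 ratio) and cultured for 24 h at 37 °C. Compound (10, 25, 50 or 100 µM) was then added for 6 h. Firefly luminescence was normalised to Renilla from the same sample and expressed as % of vehicle control. Means ± SD of three independent experiments.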
Target sequence in this assay (Q99558 whole entry, looked up, the tested form may be a part): as the sequence (Q99558 whole entry, the tested form may be a part) above

MDA-MB-231 [5] = test: Inhibition of NFkappaB activation in human MDA-MB-231 cells at 100 uM after 6 hrs by dual luciferase reporter gene assay relative to control; format: cell-based; method in brief: as §2
Homo sapiens [6] = species: Homo sapiens; test: Inhibition of NFkappaB activation in human SKBR3 cells at 100 uM after 6 hrs by dual luciferase reporter gene assay relative to control; format: cell-based; method in brief: as §2
[7] = target: T2, Inhibitor of nuclear factor kappa-B kinase subunit epsilon (Homo sapiens, UniProt Q14164); test: Inhibition of recombinant human full-length N-terminal GST-fused/His6-tagged IKKepsilon (M1 to V716 residues) expressed in Sf9 insect cells using ERLLDDRHDSGLDSMKDEE peptide as substrate measured after 60 mins by ADP-Glo kinase assay
T2 sequence (Q14164 whole entry): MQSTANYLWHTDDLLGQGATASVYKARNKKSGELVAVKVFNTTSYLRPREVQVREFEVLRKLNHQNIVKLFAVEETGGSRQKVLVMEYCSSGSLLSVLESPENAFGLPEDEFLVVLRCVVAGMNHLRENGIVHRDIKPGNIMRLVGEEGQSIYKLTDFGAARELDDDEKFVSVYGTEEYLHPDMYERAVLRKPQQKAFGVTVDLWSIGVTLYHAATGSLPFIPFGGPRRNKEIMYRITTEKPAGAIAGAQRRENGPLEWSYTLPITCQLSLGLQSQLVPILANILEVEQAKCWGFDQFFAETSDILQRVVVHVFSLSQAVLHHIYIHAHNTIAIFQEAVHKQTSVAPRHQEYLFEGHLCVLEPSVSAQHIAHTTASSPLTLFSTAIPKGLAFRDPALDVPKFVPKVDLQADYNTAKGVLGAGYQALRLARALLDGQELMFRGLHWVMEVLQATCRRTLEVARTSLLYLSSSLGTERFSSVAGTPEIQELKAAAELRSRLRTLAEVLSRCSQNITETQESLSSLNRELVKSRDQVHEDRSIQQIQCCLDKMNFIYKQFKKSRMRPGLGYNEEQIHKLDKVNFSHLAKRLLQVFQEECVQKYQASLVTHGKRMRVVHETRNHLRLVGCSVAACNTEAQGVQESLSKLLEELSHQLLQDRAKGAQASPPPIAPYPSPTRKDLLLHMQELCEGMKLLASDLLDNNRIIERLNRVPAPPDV

[8] = target: T3, Inhibitor of nuclear factor kappa-B kinase subunit beta (Homo sapiens, UniProt O14920); test: Inhibition of recombinant human full-length N-terminal GST-fused/His6-tagged IKKbeta (M1 to S756 residues) expressed in Sf9 insect cells using ERLLDDRHDSGLDSMKDEE peptide as substrate measured after 60 mins by ADP-Glo kinase assay
T3 sequence (O14920 whole entry): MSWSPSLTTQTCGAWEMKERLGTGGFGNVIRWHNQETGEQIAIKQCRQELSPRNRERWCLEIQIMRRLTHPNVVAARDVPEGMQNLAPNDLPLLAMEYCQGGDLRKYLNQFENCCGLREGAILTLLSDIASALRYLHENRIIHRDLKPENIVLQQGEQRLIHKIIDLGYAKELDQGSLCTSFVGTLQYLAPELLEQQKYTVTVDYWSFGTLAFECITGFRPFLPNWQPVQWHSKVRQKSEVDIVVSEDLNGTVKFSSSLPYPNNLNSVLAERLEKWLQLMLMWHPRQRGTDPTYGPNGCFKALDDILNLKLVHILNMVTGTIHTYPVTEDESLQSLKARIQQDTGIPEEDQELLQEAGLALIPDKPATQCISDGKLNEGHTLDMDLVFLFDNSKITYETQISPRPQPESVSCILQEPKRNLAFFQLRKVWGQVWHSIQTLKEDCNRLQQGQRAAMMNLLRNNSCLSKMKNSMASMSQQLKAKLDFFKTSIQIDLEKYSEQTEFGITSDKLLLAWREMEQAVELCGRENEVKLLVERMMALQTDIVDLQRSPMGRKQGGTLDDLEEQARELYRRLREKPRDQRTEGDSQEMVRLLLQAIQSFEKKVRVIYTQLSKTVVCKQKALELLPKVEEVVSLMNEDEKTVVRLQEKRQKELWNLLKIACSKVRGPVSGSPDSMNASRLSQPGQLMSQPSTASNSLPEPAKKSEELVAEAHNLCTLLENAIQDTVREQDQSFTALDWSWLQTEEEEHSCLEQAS

[9] = Cytotoxicity against human SKBR3 cells assessed as cell viability at 100 uM after 6 hrs by CellTiter Glo luminescent assay relative to control; format: cell-based, SK-BR-3; conditions: read-out: Activity; method in brief: as §1
[10] = target: T4, Inhibitor of nuclear factor kappa-B kinase subunit alpha (Homo sapiens, UniProt O15111); test: Inhibition of recombinant full length human His-tagged IKKalpha expressed in baculovirus expression system using ERLLDDRHDSGLDSMKDEE peptide as substrate measured after 60 mins by ADP-Glo kinase assay
T4 sequence (O15111 whole entry): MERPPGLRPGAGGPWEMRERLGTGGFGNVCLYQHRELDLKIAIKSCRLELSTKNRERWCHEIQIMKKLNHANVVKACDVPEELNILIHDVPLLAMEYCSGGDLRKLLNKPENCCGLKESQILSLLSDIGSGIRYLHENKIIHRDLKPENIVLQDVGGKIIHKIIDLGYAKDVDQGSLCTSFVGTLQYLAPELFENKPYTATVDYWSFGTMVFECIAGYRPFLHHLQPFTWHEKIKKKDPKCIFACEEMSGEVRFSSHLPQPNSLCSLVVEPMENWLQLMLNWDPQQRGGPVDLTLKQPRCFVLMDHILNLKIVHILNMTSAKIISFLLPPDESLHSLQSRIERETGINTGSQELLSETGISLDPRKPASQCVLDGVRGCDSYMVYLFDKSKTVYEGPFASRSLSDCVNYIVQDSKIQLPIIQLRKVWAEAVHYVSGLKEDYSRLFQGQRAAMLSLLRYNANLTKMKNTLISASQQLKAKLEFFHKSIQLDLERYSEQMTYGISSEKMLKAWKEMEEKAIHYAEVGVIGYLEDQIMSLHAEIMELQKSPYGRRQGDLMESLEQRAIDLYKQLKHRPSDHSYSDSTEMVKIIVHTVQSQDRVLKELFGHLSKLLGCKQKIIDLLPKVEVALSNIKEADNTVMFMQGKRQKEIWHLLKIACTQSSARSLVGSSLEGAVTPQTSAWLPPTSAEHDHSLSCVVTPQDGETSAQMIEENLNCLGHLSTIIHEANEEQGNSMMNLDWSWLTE
Method in brief: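 Recombinant human IKKα, peptide substrate 100 µM, enzyme 8 ng/µL, ATP 1 µM in Tris-HCl pH 7.5 buffer with MgCl2, MnCl2, DTT, Na3VO4, BSA; 25°C, 60 min; ADP-Glo luminescence. Ten concentrations 0.005–100 µM; IC50 by nonlinear regression; means ± SD of three independent experiments.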

[11] = target: T1, Mitogen-activated protein kinase kinase kinase 14; test: Inhibition of NIK-induced NFkappaB activation in human EJM cells at 50 uM after 6 hrs by dual luciferase reporter gene assay relative to control; format: cell-based; method in brief: as §2
Target sequence in this assay (Q99558 whole entry, looked up, the tested form may be a part): as the sequence (Q99558 whole entry, the tested form may be a part) above

[12] = Cytotoxicity against human EJM cells assessed as cell viability at 50 uM after 6 hrs by CellTiter Glo luminescent assay relative to control; format: cell-based; conditions: read-out: Activity; method in brief: as §1
MDA-MB-231 [13] = test: Inhibition of NFkappaB activation in human MDA-MB-231 cells at 50 uM after 6 hrs by dual luciferase reporter gene assay relative to control; format: cell-based; method in brief: as §2
[14] = Cytotoxicity against human MDA-MB-231 cells assessed as cell viability at 50 uM after 6 hrs by CellTiter Glo luminescent assay relative to control; format: cell-based; conditions: read-out: Activity; method in brief: as §1
[15] = target: T1, Mitogen-activated protein kinase kinase kinase 14; test: Inhibition of NIK-induced NFkappaB activation in human EJM cells at 20 uM after 6 hrs by dual luciferase reporter gene assay relative to control; format: cell-based
Target sequence in this assay (Q99558 whole entry, looked up, the tested form may be a part): as the sequence (Q99558 whole entry, the tested form may be a part) above

Homo sapiens [16] = species: Homo sapiens; test: Inhibition of NFkappaB activation in human SKBR3 cells at 50 uM after 6 hrs by dual luciferase reporter gene assay relative to control; format: cell-based; method in brief: as §2
[17] = Cytotoxicity against human EJM cells assessed as cell viability at 20 uM after 6 hrs by CellTiter Glo luminescent assay relative to control; format: cell-based; conditions: read-out: Activity
[18] = Cytotoxicity against human SKBR3 cells assessed as cell viability at 50 uM after 6 hrs by CellTiter Glo luminescent assay relative to control; format: cell-based, SK-BR-3; conditions: read-out: Activity; method in brief: as §1
Homo sapiens [19] = species: Homo sapiens; test: Inhibition of NFkappaB activation in human SKBR3 cells at 1 uM after 6 hrs by dual luciferase reporter gene assay relative to control; format: cell-based
[20] = Cytotoxicity against human EJM cells assessed as cell viability at 1 uM after 6 hrs by CellTiter Glo luminescent assay relative to control; format: cell-based; conditions: read-out: Activity
[21] = Cytotoxicity against human MDA-MB-231 cells assessed as cell viability at 1 uM after 6 hrs by CellTiter Glo luminescent assay relative to control; format: cell-based; conditions: read-out: Activity
MDA-MB-231 [22] = test: Inhibition of NFkappaB activation in human MDA-MB-231 cells at 1 uM after 6 hrs by dual luciferase reporter gene assay relative to control; format: cell-based
[23] = Cytotoxicity against human SKBR3 cells assessed as cell viability at 1 uM after 6 hrs by CellTiter Glo luminescent assay relative to control; format: cell-based, SK-BR-3; conditions: read-out: Activity
[24] = target: T1, Mitogen-activated protein kinase kinase kinase 14; test: Inhibition of NIK-induced NFkappaB activation in human EJM cells at 100 uM after 6 hrs by dual luciferase reporter gene assay relative to control; format: cell-based; method in brief: as §2
Target sequence in this assay (Q99558 whole entry, looked up, the tested form may be a part): as the sequence (Q99558 whole entry, the tested form may be a part) above

[25] = Cytotoxicity against human EJM cells assessed as cell viability at 100 uM after 6 hrs by CellTiter Glo luminescent assay relative to control; format: cell-based; conditions: read-out: Activity; method in brief: as §1

Compound	IC50 [1]	viability at 6 h, 100 µM [3]	inhibition (MDA-MB-231 [5])	inhibition (Homo sapiens [6])	IC50 [7]	IC50 [8]	viability at 6 h, 100 µM [9]	IC50 [10]	inhibition [11]	viability at 6 h, 50 µM [12]	inhibition (MDA-MB-231 [13])	viability at 6 h, 50 µM [14]	also measured
Cc1nn(C(=O)C2CCC2)c(N)c1-c1ccc(Cl)c(Cl)c1	2.9 µM	≥ 80%	2.36%	5.2%	> 100 µM	> 100 µM	≥ 80%	> 100 µM	–	–	–	–	viability at 6 h, 25 µM [2]: ≥ 80%; inhibition [4]: 96.2%
CCC(=O)n1nc(C)c(-c2ccc(Cl)c(Cl)c2)c1N	27.4 µM	≥ 80%	10.3%	-3.14%	> 100 µM	> 100 µM	≥ 80%	> 100 µM	66.8%	≥ 80%	–	–	–
Cc1n[nH]c(N)c1-c1ccc(Cl)cc1	61.1 µM	–	–	4.2%	> 100 µM	37.9 µM	≥ 80%	> 100 µM	10.4%	≥ 80%	29.9%	≥ 80%	–
O=C(Nc1cc(Cl)c2c(c1)[nH]c1cnccc12)c1cccnc1	> 100 µM	–	–	–	> 100 µM	0.09 µM	–	> 100 µM	–	–	87.9%	≥ 80%	inhibition [15]: 89.3%; inhibition (Homo sapiens [16]): 3.6%; viability at 6 h, 20 µM [17]: ≥ 80%; viability at 6 h, 50 µM [18]: ≥ 80%
COCCOc1cnc(N)nc1-c1c[nH]c2ccc(C#CC(C)(C)O)cc12	0.07 µM	–	–	–	> 100 µM	> 100 µM	–	> 100 µM	–	–	–	–	inhibition (Homo sapiens [19]): 2.3%; viability at 6 h, 1 µM [20]: ≥ 80%; viability at 6 h, 1 µM [21]: ≥ 80%; inhibition (MDA-MB-231 [22]): 7.1%; viability at 6 h, 1 µM [23]: ≥ 80%
Cc1nn(C(=O)C2CC2)c(N)c1-c1ccc(Cl)c(Cl)c1	24.3 µM	–	–	–	> 100 µM	> 100 µM	–	> 100 µM	–	–	5.8%	≥ 80%	inhibition (Homo sapiens [16]): 3.66%; inhibition [24]: 68.9%; viability at 6 h, 100 µM [25]: ≥ 80%; viability at 6 h, 50 µM [18]: ≥ 80%
Cc1nn(C(=O)C2CCCCC2)c(N)c1-c1ccc(Cl)c(Cl)c1	3.3 µM	≥ 80%	2.36%	3.7%	> 100 µM	> 100 µM	≥ 80%	> 100 µM	–	–	–	–	viability at 6 h, 25 µM [2]: ≥ 80%; inhibition [4]: 94.7%
Cc1nn(C(=O)c2ccccc2)c(N)c1-c1ccc(Cl)c(Cl)c1	23 µM	≥ 80%	13.8%	0.31%	> 100 µM	> 100 µM	≥ 80%	> 100 µM	75.2%	≥ 80%	–	–	–
